This note sets out measurements from ChEMBL document CHEMBL1158805, “Neurotoxic meroditerpenoids from the tropical marine brown alga Stypopodium flabelliforme” (J Nat Prod, 2005).

Usually pEC50 stands for the EC50 on a negative log10 scale, so that one unit is a factor of ten.

pEC50: −log10 of the molar value. Some results are limits rather than exact numbers.

A short description of data set [1]: Cytotoxicity against mouse Neuro2a cells after 48 hrs by MTT assay. It is filed as functional. The conditions noted are these: N2a, read-out: LC50 (the source's name). The method in brief:
(§1)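 Cells seeded at 6000/well in RPMI 1640 with 10% FBS. After 24 h, compound in DMSO, diluted in serum-free medium, was added (DMSO under 1% final). Viability was read by MTT reduction after 48 h, giving LC50.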
In general terms: Formazan colour is commonly taken as a measure of viable cells.

The subject of a further data set is NCI-H460. The data set is described as follows: Cytotoxicity against human NCI-H460 cells after 48 hrs by MTT assay. The conditions noted are these: NCI-H460, 48 h, read-out: LC50 (the source's name). The data set is classed as functional. The method in brief: as §1
The next data set relates to Neuro2a. The data set is described as follows: Inhibition of voltage-gated sodium channel in mouse Neuro2a cells after 22 hrs. It is filed as cell-based.
The next data set relates to Artemia salina. Description: Toxicity in Artemia salina after 24 hrs. The data set is classed as organism-based. The note with it: in vivo. In short, it runs like this: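 About 15 hatched Artemia salina per well in roughly 5 mL of artificial seawater, with sample added in 50 µL EtOH. Held 24 h at 28 °C, then live and dead shrimp counted. Run in duplicate.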
A short description of data set [2]: Increase in calcium influx in Sprague-Dawley rat CGN measured every 6 seconds for 24 mins by FLIPR assay. It is filed as functional. The method in brief:
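Cerebellar granule neurons from 8-day-old Sprague-Dawley rat cerebella were used at 10-13 days in culture. Cells were loaded 1 h at 37 °C with 4 µM fluo-3 AM and 0.04% pluronic acid in Locke's buffer (pH 7.4), washed, then read by FLIPR (488 nm excitation, 500-560 nm emission). Baseline was read every 3 s for 1 min, readings stayed at 3 s for 2 min after addition, then every 6 s, 24 min total. Response was AUC (trapezoid rule); EC50 came from a logistic fit.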

A short description of data set [3]: Cytotoxicity against Sprague-Dawley rat CGN assessed as LDH efflux after 2 hrs. The note with it: CGN (primary cells from Sprague-Dawley rat), read-out: LC50. In short, it runs like this: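 Primary cerebellar granule neurons from 8-day-old Sprague-Dawley rats in BME with 25 mM KCl, 10 µM cytosine arabinoside added after 18-24 h, used at 10-13 days in culture. Washed into Locke's buffer (pH 7.4, 1% DMSO) and exposed to compound (1-100 µM) for 2 h at 22 °C. LDH released to medium assayed. Logistic fit of concentration-response; triplicate, repeated twice.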

The nature of data set [4]: Cytotoxicity against Sprague-Dawley rat CGN assessed as LDH efflux after 2 hrs in presence of tetrodotoxin. The data set is classed as ADME.

In the case of `CC1=CC(=O)C2=C(C[C@H]3[C@@]4(C)CC[C@H]5C(C)(C)[C@@H](O)CC[C@@]5(C)[C@H]4CC[C@]23C)C1=O` [FLABELLINONE], the CC50 in data set [1] amounted to 2 µM; in the data set with NCI-H460, 14 µM. In the data set with Neuro2a, this molecule yielded an Activity of 7 µM.

Take `COc1c(C)cc(O)c2c1C[C@H]1[C@@]3(C)CC[C@H]4C(C)(C)[C@@H](O)CC[C@@]4(C)[C@H]3CC[C@]21C` [FLABELLINOL]: the CC50 in data set [1] was 2 µM; in the data set on NCI-H460, 9 µM. In addition, the Activity in the data set with Neuro2a amounted to 2 µM.

Turning to `Cc1cc(O)cc2c1O[C@]1(C)CC[C@@H]3[C@](C)(CC[C@H]4C(C)(C)[C@@H](O)CC[C@]34C)[C@H]1C2`, the values for the CC50 (in data set [1]; in the data set with NCI-H460) were 2 µM and 24 µM, respectively. For the same molecule, the LC90 with Artemia salina was found to be 24 µM. The molecule also yielded an Activity with Neuro2a of 0.7 µM.

As to `CC1=CC(=O)C(=O)C2=C1O[C@@]1(C2)[C@@H](C)CC[C@@H]2[C@@]3(C)CC[C@H](O)C(C)(C)C3CC[C@]21C` (stereo partly specified) [STYPOLDIONE], in data set [2], the pEC50 was 4.56. The CC50 at 2 h in data set [3] stood at 37.4 µM. Also, the result in data set [4] was Active.

For `COC1=CC(C)=C2O[C@@]3(CC2(OO)C1=O)[C@@H](O)CC[C@@H]1[C@@]2(C)CC[C@H](O)C(C)(C)[C@@H]2CC[C@]13C` (stereo partly specified) [STYPOHYDROPEROXIDE], the CC50 in data set [1] was above 21 µM; with NCI-H460, above 25 µM.

Regarding `C[C@H]1CC[C@@H]2[C@@]3(C)CC[C@H](O)C(C)(C)[C@@H]3CC[C@@]2(C)[C@]12Cc1c(O)c(O)cc(C=O)c1O2`, the pEC50 in data set [2] is 4.00.
